The nature of data set [1]: Metabolic stability in Sprague-Dawley rat liver microsomes assessed as compound remaining at 10 uM after 60 mins by HPLC analysis. The following applies: read-out: Stability. It is filed as ADME, microsome.
Data set [2] deals with T1, Bifunctional epoxide hydrolase 2 (Homo sapiens) (UniProt P34913).
T1 sequence (whole entry): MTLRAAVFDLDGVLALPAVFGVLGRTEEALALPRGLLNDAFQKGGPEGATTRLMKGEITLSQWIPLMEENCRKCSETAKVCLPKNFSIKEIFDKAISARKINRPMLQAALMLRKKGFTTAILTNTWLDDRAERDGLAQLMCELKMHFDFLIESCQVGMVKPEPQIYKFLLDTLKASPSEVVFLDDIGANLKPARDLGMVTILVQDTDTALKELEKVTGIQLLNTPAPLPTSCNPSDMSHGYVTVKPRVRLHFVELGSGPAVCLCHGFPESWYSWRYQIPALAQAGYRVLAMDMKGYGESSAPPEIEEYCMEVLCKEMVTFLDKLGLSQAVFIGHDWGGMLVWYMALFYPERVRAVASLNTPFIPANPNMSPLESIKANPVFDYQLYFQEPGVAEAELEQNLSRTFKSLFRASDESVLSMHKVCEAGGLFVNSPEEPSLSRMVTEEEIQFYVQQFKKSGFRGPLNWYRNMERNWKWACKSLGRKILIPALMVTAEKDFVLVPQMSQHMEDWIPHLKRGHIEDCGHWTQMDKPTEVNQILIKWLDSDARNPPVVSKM
The data set is described as follows: Inhibition of sEH in human HuT-78 cells assessed as reduction in Pam3CSK4-stimulated TNFalpha release preincubated for 24 hrs followed by Pam3CSK4 addition measured after 18 hrs by ELISA. It counts as cell-based. The procedure, abridged: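 HuT-78 cells in RPMI 1640 with 10% heat-inactivated FCS, 2.0 × 10^6 cells/well, exposed to compound (0.1% DMSO) for 24 h; medium then replaced with fresh compound plus Pam3CSK4 20 ng/mL for 18 h; supernatant TNFα measured by ELISA (absorbance 450 nm); each concentration repeated independently at least three times.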

In data set [3] the target is Vitamin D3 receptor (Homo sapiens) (UniProt P11473). The experiment in a line: Transactivation of human GAL4-fused VDR ligand binding domain expressed in […] cells at 10 uM after 12 to 14 hrs by dual-glo luciferase reporter gene assay. It counts as cell-based. The method in brief:
(§1)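 HEK293T cells in DMEM/10% FCS, Opti-MEM before Lipofectamine LTX transfection with pFR-Luc reporter, pRL-SV40 and pFA-CMV GAL4–LBD plasmid. 5 h later compound in 0.1% DMSO, Opti-MEM, overnight (12−14 h). Dual luciferase; firefly/renilla ×1000 = RLU, fold over DMSO control; triplicates, ≥3 independent repeats.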

The next data set deals with Liver. The data set is described as follows: Drug metabolism in Sprague-Dawley rat liver microsomes assessed as N-(2-chloro-4-(methylsulfonamido)benzyl)-4-(1-hydroxy-2-methylpropan-2-yl)benzamide formation at 10 uM preincubated with NADPH regenerating system for 5 mins followed by addition of liver microsomes by LC-MS/MS method. It is filed as ADME, microsome.
The next data set addresses T2, Bile acid receptor (Homo sapiens, UniProt Q96RI1).
T2 sequence (Q96RI1 whole entry): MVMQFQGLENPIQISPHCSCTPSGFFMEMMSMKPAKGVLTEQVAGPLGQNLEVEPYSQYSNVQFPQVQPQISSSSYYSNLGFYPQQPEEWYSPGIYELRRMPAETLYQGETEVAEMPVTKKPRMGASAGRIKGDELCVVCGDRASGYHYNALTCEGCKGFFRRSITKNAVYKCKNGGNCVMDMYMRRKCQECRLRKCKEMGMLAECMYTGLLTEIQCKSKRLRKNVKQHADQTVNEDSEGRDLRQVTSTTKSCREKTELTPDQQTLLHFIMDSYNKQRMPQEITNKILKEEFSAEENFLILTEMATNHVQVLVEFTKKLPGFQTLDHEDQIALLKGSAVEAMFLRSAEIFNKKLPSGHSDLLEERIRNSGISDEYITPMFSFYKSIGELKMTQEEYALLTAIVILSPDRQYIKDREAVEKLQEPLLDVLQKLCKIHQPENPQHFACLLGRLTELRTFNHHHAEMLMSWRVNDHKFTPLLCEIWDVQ
The experiment in a line: Transactivation of FXR in human HepG2 cells assessed as CYP7A1 mRNA expression at 1 uM after 8 to 16 hrs by SYBR green based qRT-PCR analysis relative to DMSO control. It counts as ADME, cell-based. The procedure, abridged:
(§2)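 HepG2 cells incubated with test compound (0.1 and 1 μM) or 0.1% DMSO for 8 or 16 h, washed in cold PBS, RNA extracted; target mRNA by SYBR Green qRT-PCR, duplicate samples, ≥4 independent experiments; comparative ΔΔCt with GAPDH reference, vehicle set as 100%.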

Data set [4] has as its target Retinoic acid receptor RXR-gamma (Homo sapiens) (UniProt P48443). The data set is described as follows: Transactivation of human GAL4-fused RXRgamma ligand binding domain expressed in […] cells at 10 uM after 12 to 14 hrs by dual-glo luciferase reporter gene assay. It is filed as cell-based. The method in brief:
as §1

For data set [5], the target named is T3, Bile acid receptor (Homo sapiens) (UniProt Q96RI1).
T3 sequence (whole entry): T2 sequence (Q96RI1 whole entry)
The experiment in a line: Transactivation of FXR in human HepG2 cells assessed as FGF19 mRNA expression at 1 uM after 8 to 16 hrs by SYBR green based qRT-PCR analysis relative to DMSO control. It is filed as cell-based. The method in brief:
as §2

Data set [6] has as its target Retinoic acid receptor RXR-beta (Homo sapiens) (UniProt P28702). The data set is described as follows: Transactivation of human GAL4-fused RXRbeta ligand binding domain expressed in […] cells at 10 uM after 12 to 14 hrs by dual-glo luciferase reporter gene assay. It is filed as cell-based. The procedure, abridged:
as §1

Data set [7] deals with Retinoic acid receptor alpha (Homo sapiens) (UniProt P10276). The data set is described as follows: Transactivation of human GAL4-fused RARalpha ligand binding domain expressed in […] cells at 10 uM after 12 to 14 hrs by dual-glo luciferase reporter gene assay. It is filed as cell-based. The method in brief: as §1
The target of data set [8] is T4, Peroxisome proliferator-activated receptor gamma (Homo sapiens) (UniProt P37231).
T4 sequence (whole entry): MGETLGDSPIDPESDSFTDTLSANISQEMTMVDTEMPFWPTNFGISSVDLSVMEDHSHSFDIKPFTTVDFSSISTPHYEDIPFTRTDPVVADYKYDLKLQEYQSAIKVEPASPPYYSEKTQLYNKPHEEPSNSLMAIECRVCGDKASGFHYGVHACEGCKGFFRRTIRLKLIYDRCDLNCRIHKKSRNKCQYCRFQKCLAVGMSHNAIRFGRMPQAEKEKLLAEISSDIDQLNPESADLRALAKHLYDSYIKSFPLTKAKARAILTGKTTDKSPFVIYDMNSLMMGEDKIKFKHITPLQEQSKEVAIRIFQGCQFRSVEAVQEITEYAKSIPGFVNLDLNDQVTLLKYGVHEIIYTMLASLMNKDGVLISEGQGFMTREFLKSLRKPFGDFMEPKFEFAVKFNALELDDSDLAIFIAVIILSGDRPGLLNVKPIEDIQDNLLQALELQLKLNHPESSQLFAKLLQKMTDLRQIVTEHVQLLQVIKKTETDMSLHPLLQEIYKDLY
The data set is described as follows: Transactivation of human GAL4-fused PPARgamma ligand binding domain expressed in HEL293T cells at 10 uM after 12 to 14 hrs by dual-glo luciferase reporter gene assay relative to pioglitazone. It is filed as cell-based.

The source made the active and inactive calls. No cut-off for these calls is given here.

Retinoic acid receptor alpha (Homo sapiens), sequence (P10276 whole entry, the tested form may be a part): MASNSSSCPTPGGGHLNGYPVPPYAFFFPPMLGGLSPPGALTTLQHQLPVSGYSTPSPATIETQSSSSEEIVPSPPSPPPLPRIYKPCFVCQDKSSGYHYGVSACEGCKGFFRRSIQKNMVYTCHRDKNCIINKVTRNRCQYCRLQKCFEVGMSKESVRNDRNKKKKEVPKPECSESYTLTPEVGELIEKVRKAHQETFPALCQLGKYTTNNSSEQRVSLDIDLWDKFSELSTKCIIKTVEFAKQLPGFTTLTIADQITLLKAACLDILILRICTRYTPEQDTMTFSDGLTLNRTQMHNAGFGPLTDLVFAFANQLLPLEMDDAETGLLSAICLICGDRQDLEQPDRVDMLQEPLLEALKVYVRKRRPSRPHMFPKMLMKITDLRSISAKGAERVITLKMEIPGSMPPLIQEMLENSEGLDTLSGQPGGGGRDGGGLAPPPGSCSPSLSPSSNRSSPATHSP
Retinoic acid receptor RXR-beta (Homo sapiens), sequence (P28702 whole entry, the tested form may be a part): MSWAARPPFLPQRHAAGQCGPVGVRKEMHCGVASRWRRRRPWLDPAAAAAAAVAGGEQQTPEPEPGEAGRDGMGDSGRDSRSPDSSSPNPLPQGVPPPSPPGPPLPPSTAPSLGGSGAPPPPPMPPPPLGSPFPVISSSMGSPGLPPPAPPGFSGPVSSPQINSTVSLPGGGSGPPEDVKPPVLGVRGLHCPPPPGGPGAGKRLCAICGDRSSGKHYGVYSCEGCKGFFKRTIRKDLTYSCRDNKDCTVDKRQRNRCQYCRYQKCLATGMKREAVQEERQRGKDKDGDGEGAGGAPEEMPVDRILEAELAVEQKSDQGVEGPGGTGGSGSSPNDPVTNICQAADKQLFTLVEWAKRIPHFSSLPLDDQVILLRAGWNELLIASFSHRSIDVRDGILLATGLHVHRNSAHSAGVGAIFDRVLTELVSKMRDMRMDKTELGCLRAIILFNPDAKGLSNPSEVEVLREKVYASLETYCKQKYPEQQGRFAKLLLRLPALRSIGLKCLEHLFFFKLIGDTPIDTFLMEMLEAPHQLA
Retinoic acid receptor RXR-gamma (Homo sapiens), sequence (P48443 whole entry, the tested form may be a part): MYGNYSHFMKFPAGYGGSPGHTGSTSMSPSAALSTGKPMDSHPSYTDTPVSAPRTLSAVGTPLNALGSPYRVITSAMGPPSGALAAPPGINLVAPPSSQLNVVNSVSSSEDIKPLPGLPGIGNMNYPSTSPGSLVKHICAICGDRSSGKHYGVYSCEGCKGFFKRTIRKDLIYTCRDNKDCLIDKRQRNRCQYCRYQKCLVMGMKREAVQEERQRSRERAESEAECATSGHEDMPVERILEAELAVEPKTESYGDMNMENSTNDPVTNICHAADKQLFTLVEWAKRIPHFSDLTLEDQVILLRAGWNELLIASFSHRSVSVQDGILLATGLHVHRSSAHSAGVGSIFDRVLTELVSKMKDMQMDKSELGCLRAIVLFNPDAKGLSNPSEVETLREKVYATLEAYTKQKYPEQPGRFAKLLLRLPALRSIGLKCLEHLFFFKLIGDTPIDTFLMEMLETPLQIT
Vitamin D3 receptor (Homo sapiens), sequence (P11473 whole entry, the tested form may be a part): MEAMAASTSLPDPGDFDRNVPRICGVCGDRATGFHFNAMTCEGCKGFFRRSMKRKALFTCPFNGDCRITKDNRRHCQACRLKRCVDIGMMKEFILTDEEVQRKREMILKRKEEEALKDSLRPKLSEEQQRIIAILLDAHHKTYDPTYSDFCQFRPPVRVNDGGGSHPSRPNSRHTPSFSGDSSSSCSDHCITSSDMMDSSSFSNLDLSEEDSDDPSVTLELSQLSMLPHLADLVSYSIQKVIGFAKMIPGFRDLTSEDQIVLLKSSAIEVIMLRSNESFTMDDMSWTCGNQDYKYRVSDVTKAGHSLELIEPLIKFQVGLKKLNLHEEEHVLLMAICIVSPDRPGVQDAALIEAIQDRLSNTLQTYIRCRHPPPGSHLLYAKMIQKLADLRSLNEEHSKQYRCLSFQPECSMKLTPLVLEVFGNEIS

As for `CC(C)(C)c1ccc(C(=O)NCc2ccc(NS(C)(=O)=O)cc2Cl)cc1`, in [1], the remaining at 1 h, 10 µM was above 50%. Further, in data set [2], the inhibition entry is “Active”. Further, the outcome in [3], in data set [4], in [6] and in [7] was inactive. Also, in the data set with Liver, the Drug metabolism result is given as “Metabolite_Detected”. Also, the Activity at Bile acid receptor came to 52%; in [5], 325%. In data set [8], this compound came in with an Emax of 30%.

Source of the values: ChEMBL document CHEMBL4017509, “A Dual Modulator of Farnesoid X Receptor and Soluble Epoxide Hydrolase To Counter Nonalcoholic Steatohepatitis” (J Med Chem, 2017).
